Assay results reported in ChEMBL document CHEMBL1123716, “Synthesis and tumor uptake of 5-halo-1-(2'-fluoro-2'-deoxy-beta-D-ribofuranosyl)[2-14C]uracils” (J Med Chem, 1987).
Where “and” joins values, the source holds several entries; their conditions need not be identical. Equal entries are not always repeated.

What was measured:
Format in all cases: ADME, organism-based
Conditions in all cases: in vivo
Mus musculus [1] = assay: Tissue distribution in BDF1 female mice bearing an implanted lewis lung tumor after intravenous injection in lung at 0.25 h.
Outline: (§1)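 Female BDF₁ mice (18–20 g) carrying transplanted Lewis lung tumor received 23–193 kBq of the [2-¹⁴C]-labeled nucleoside in normal saline via tail vein. The compound was stored as a dry film and reconstituted just before use. Animals were killed at set times, and tissue ¹⁴C was measured by combustion and liquid scintillation. Values are mean ± SD % injected dose per gram of wet tissue, n = 6.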

Mus musculus [2] = assay: Tissue distribution in BDF1 female mice bearing an implanted lewis lung tumor after intravenous injection in bone at 24 h.
Outline: (§2)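 Female BDF1 mice (18–20 g) with implanted Lewis lung tumor received the 2-14C compound by tail vein, 23–193 kBq in normal saline, reconstituted from a dry film just before use. Animals were killed at set times and tissues taken for 14C counting by combustion and liquid scintillation. Values are percent injected dose per gram wet tissue, mean ± standard deviation, six animals.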

Mus musculus [3] = assay: Tissue distribution in BDF1 female mice bearing an implanted lewis lung tumor after intravenous injection in lung at 1 h.; outline: as §1
Mus musculus [4] = assay: Tissue distribution in BDF1 female mice bearing an implanted lewis lung tumor after intravenous injection in lung at 4 h; outline: as §1
Mus musculus [5] = assay: Tissue distribution in BDF1 female mice bearing an implanted lewis lung tumor after intravenous injection in muscle at 0.5 h.; outline: as §1
Mus musculus [6] = assay: Tissue distribution in BDF1 female mice bearing an implanted lewis lung tumor after intravenous injection in muscle at 1 h.; outline: as §1
Mus musculus [7] = assay: Tissue distribution in BDF1 female mice bearing an implanted lewis lung tumor after intravenous injection in muscle at 2 h.; outline: as §1
Mus musculus [8] = assay: Tissue distribution in BDF1 female mice bearing an implanted lewis lung tumor after intravenous injection in muscle at 24 h.; outline: as §1
Mus musculus [9] = assay: Tissue distribution in BDF1 female mice bearing an implanted lewis lung tumor after intravenous injection in git(Section of intestine) at 0.5 h.; outline: as §2
Mus musculus [10] = assay: Tissue distribution in BDF1 female mice bearing an implanted lewis lung tumor after intravenous injection in git(Section of intestine) at 2 h.; outline: as §2
Mus musculus [11] = assay: Tissue distribution in BDF1 female mice bearing an implanted lewis lung tumor after intravenous injection in git(Section of intestine) at 24 h.; outline: as §2
Mus musculus [12] = assay: Tissue distribution in BDF1 female mice bearing an implanted lewis lung tumor after intravenous injection in bone at 1 h.; outline: as §2
Mus musculus [13] = assay: Tissue distribution in BDF1 female mice bearing an implanted lewis lung tumor after intravenous injection in git(Section of intestine) at 8 h.; outline: as §2
Mus musculus [14] = assay: Tissue distribution in BDF1 female mice bearing an implanted lewis lung tumor after intravenous injection in heart at 0.25 h.; outline: as §2
Mus musculus [15] = assay: Tissue distribution in BDF1 female mice bearing an implanted lewis lung tumor after intravenous injection in heart at 1 h.; outline: as §2
Mus musculus [16] = assay: Tissue distribution in BDF1 female mice bearing an implanted lewis lung tumor after intravenous injection in heart at 24 h.; outline: as §2
Mus musculus [17] = assay: Tissue distribution in BDF1 female mice bearing an implanted lewis lung tumor after intravenous injection in heart at 4 h.; outline: as §2
Mus musculus [18] = assay: Tissue distribution in BDF1 female mice bearing an implanted lewis lung tumor after intravenous injection in heart at 8 h.; outline: as §2
Mus musculus [19] = assay: Tissue distribution in BDF1 female mice bearing an implanted lewis lung tumor after intravenous injection in kidney at 24 h.; outline: as §1
Mus musculus [20] = assay: Tissue distribution in BDF1 female mice bearing an implanted lewis lung tumor after intravenous injection in kidney at 8 h.; outline: as §1
Mus musculus [21] = assay: Tissue distribution in BDF1 female mice bearing an implanted lewis lung tumor after intravenous injection in liver at 0.25 h.; outline: as §1
Mus musculus [22] = assay: Tissue distribution in BDF1 female mice bearing an implanted lewis lung tumor after intravenous injection in liver at 0.5 h.; outline: as §1
Mus musculus [23] = assay: Tissue distribution in BDF1 female mice bearing an implanted lewis lung tumor after intravenous injection in liver at 1 h.; outline: as §1
Mus musculus [24] = assay: Tissue distribution in BDF1 female mice bearing an implanted lewis lung tumor after intravenous injection in liver at 2 h.; outline: as §1
Mus musculus [25] = assay: Tissue distribution in BDF1 female mice bearing an implanted lewis lung tumor after intravenous injection in liver at 4 h.; outline: as §1
Mus musculus [26] = assay: Tissue distribution in BDF1 female mice bearing an implanted lewis lung tumor after intravenous injection in blood at 0.25 h; outline: as §2
Mus musculus [27] = assay: Tissue distribution in BDF1 female mice bearing an implanted lewis lung tumor after intravenous injection in blood at 4 h.; outline: as §2
Mus musculus [28] = assay: Tissue distribution in BDF1 female mice bearing an implanted lewis lung tumor after intravenous injection in blood at 8 h.; outline: as §2
Mus musculus [29] = assay: Tissue distribution in BDF1 female mice bearing an implanted lewis lung tumor after intravenous injection in spleen at 1 h.; outline: as §1
Mus musculus [30] = assay: Tissue distribution in BDF1 female mice bearing an implanted lewis lung tumor after intravenous injection in spleen at 24 h.; outline: as §1
Mus musculus [31] = assay: Tissue distribution in BDF1 female mice bearing an implanted lewis lung tumor after intravenous injection in spleen at 4 h.; outline: as §1
Mus musculus [32] = assay: Tissue distribution in BDF1 female mice bearing an implanted lewis lung tumor after intravenous injection in spleen at 8 h.; outline: as §1
Mus musculus [33] = assay: Tissue distribution in BDF1 female mice bearing an implanted lewis lung tumor after intravenous injection in stomach at 1 h.; outline: as §1
Mus musculus [34] = assay: Tissue distribution in BDF1 female mice bearing an implanted lewis lung tumor after intravenous injection in stomach at 24 h.; outline: as §1
Mus musculus [35] = assay: Tissue distribution in BDF1 female mice bearing an implanted lewis lung tumor after intravenous injection in stomach at 4 h.; outline: as §1
Mus musculus [36] = assay: Tissue distribution in BDF1 female mice bearing an implanted lewis lung tumor after intravenous injection in tumor at 0.25 h.
Outline: (§3)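 Female BDF1 mice (18–20 g) carrying a transplanted Lewis lung tumor were given 23–193 kBq of the [2-14C]-labelled nucleoside in normal saline by tail vein. Animals were killed at set times. Tissue 14C was counted by liquid scintillation, after combustion or directly. Values are percent of injected dose per gram wet tissue, as mean ± standard deviation of six animals.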

Mus musculus [37] = assay: Tissue distribution in BDF1 female mice bearing an implanted lewis lung tumor after intravenous injection in tumor at 0.5 h.; outline: as §3
Mus musculus [38] = assay: Tissue distribution in BDF1 female mice bearing an implanted lewis lung tumor after intravenous injection in tumor at 2 h.; outline: as §3
Mus musculus [39] = assay: Tissue distribution in BDF1 female mice bearing an implanted lewis lung tumor after intravenous injection in tumor at 4 h.; outline: as §3
Mus musculus [40] = assay: Tissue distribution in BDF1 female mice bearing an implanted lewis lung tumor after intravenous injection in bone at 2 h.; outline: as §2
Mus musculus [41] = assay: Tissue distribution in BDF1 female mice bearing an implanted lewis lung tumor after intravenous injection in kidney at 0.5 h.; outline: as §2
Mus musculus [42] = assay: Tissue distribution in BDF1 female mice bearing an implanted lewis lung tumor after intravenous injection in muscle at 8 h.; outline: as §1
Mus musculus [43] = assay: Tissue distribution in BDF1 female mice bearing an implanted lewis lung tumor after intravenous injection in blood at 24 h.; outline: as §2
Mus musculus [44] = assay: Tissue distribution in BDF1 female mice bearing an implanted lewis lung tumor after intravenous injection in kidney at 4 h.; outline: as §1

For `O=c1[nH]c(=O)n([C@H]2O[C@@H](CO)[C@H](O)[C@H]2F)cc1Cl`, the Tissue distribution (Mus musculus [1]) was 2.73, the Tissue distribution (Mus musculus [2]) was 0.01 and the Tissue distribution (Mus musculus [3]) was 0.43. For the same compound, the Tissue distribution (Mus musculus [4]) was 0.06, the Tissue distribution (Mus musculus [5]) was 0.78 and the Tissue distribution (Mus musculus [6]) was 0.27. For the same compound, the Tissue distribution (Mus musculus [7]) was 0.15, the Tissue distribution (Mus musculus [8]) was 0.01 and the Tissue distribution (Mus musculus [9]) was 1.02. The Tissue distribution (Mus musculus [10]) was 0.17, the Tissue distribution (Mus musculus [11]) was 0.02 and the Tissue distribution (Mus musculus [12]) was 0.17. It also gave a Tissue distribution (Mus musculus [13]) of 0.04, a Tissue distribution (Mus musculus [14]) of 3.07 and a Tissue distribution (Mus musculus [15]) of 0.53. For the same compound, the Tissue distribution (Mus musculus [16]) was 0.02, the Tissue distribution (Mus musculus [17]) was 0.06 and the Tissue distribution (Mus musculus [18]) was 0.03. For the same compound, the Tissue distribution (Mus musculus [19]) was 0.03, the Tissue distribution (Mus musculus [20]) was 0.09 and the Tissue distribution (Mus musculus [21]) was 2.39. For the same compound, the Tissue distribution (Mus musculus [22]) was 1.43, the Tissue distribution (Mus musculus [23]) was 0.47 and 0.6 and the Tissue distribution (Mus musculus [24]) was 0.15. It also gave a Tissue distribution (Mus musculus [25]) of 0.05, a Tissue distribution (Mus musculus [26]) of 3.54 and a Tissue distribution (Mus musculus [27]) of 0.06. The Tissue distribution (Mus musculus [28]) was 0.03, the Tissue distribution (Mus musculus [29]) was 0.48 and the Tissue distribution (Mus musculus [30]) was 0.06. The Tissue distribution (Mus musculus [31]) was 0.17, the Tissue distribution (Mus musculus [32]) was 0.15 and the Tissue distribution (Mus musculus [33]) was 0.27. It also gave a Tissue distribution (Mus musculus [34]) of 0.01, a Tissue distribution (Mus musculus [35]) of 0.07 and a Tissue distribution (Mus musculus [36]) of 2.62. For the same compound, the Tissue distribution (Mus musculus [37]) was 1.82, the Tissue distribution (Mus musculus [38]) was 0.34 and the Tissue distribution (Mus musculus [39]) was 0.23. For the same compound, the Tissue distribution (Mus musculus [40]) was 0.08, the Tissue distribution (Mus musculus [41]) was 23.2 and the Tissue distribution (Mus musculus [42]) was 0.03. The Tissue distribution (Mus musculus [43]) was 0.01 and the Tissue distribution (Mus musculus [44]) was 0.33.
